# Test results taken from ChEMBL document CHEMBL4689842, “EUbOPEN Chemogenomics Library wave 1” (2021).
# System: U2OS
# Experiment: Multiplex assay against U2OS
# Type: toxicity, cell-based
# Conditions: human
# Method in brief: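 Phenotypes for tubulin, mitochondrial mass and membrane permeability are expressed as per cents of healthy-nucleus cells. Cells were stained live at seeding with Hoechst33342, BioTracker Green Microtubule Cytoskeleton Dye, MitoTracker Red and Annexin V Alexa Fluor 680, then imaged after compound addition on a CQ1 microscope at 37°C and 5% CO2. Machine-learning gating in CellPathfinder separated Hoechst high-intensity objects from normal cells, divided normal cells by nuclear state (healthy, pyknosed, fragmented) and divided pyknosed cells into mitotic or apoptotic.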
# [1] = 12 h, 1 µM, compound concentration 1 uM, replicate 1
# [2] = 12 h, 1 µM, compound concentration 1 uM, replicate 2
# [3] = 12 h, 10 µM, compound concentration 10 uM, replicate 1
# [4] = 12 h, 10 µM, compound concentration 10 uM, replicate 2
# [5] = 24 h, 1 µM, compound concentration 1 uM, replicate 1
# [6] = 24 h, 1 µM, compound concentration 1 uM, replicate 2
# [7] = 24 h, 10 µM, compound concentration 10 uM, replicate 1
# [8] = 24 h, 10 µM, compound concentration 10 uM, replicate 2
# [9] = 48 h, 1 µM, compound concentration 1 uM, replicate 1
# [10] = 48 h, 1 µM, compound concentration 1 uM, replicate 2
# [11] = 48 h, 10 µM, compound concentration 10 uM, replicate 1
# [12] = 48 h, 10 µM, compound concentration 10 uM, replicate 2
smiles,measurement,setting,value
O=C1N/C(=N/c2ccccc2F)S/C1=C\c1ccc(C(=O)O)cc1,Population Apoptotic (%),[1],33%
same,Population Fragmented Nuclei (%),[1],8%
same,Population Healthy Nuclei (%),[1],85%
same,Population Hoechst High Intensity Objects (%),[1],9%
same,Population Membrane Permeable-Phenotype (%),[1],6%
same,Population Mitochondria Different-Phenotype (%),[1],10%
same,Population Mitotic Cells (%),[1],66%
same,Population Normal (%),[1],90%
same,Population Pyknosed Nuclei (%),[1],5%
same,Population Tubulin-Different-Phenotype (%),[1],7%
same,Total Cell Count,[1],130
same,Population Apoptotic (%),[2],0%
same,Population Fragmented Nuclei (%),[2],3%
same,Population Healthy Nuclei (%),[2],92%
same,Population Hoechst High Intensity Objects (%),[2],8%
same,Population Mitochondria Different-Phenotype (%),[2],16%
same,Population Mitotic Cells (%),[2],100%
same,Population Normal (%),[2],91%
same,Population Pyknosed Nuclei (%),[2],3%
same,Population Tubulin-Different-Phenotype (%),[2],24%
same,Total Cell Count,[2],66
same,Population Apoptotic (%),[3],25%
same,Population Fragmented Nuclei (%),[3],8%
same,Population Healthy Nuclei (%),[3],82%
same,Population Hoechst High Intensity Objects (%),[3],5%
same,Population Membrane Permeable-Phenotype (%),[3],6%
same,Population Mitochondria Different-Phenotype (%),[3],15%
same,Population Mitotic Cells (%),[3],75%
same,Population Normal (%),[3],94%
same,Population Pyknosed Nuclei (%),[3],8%
same,Population Tubulin-Different-Phenotype (%),[3],8%
same,Total Cell Count,[3],175
same,Population Apoptotic (%),[4],44%
same,Population Fragmented Nuclei (%),[4],4%
same,Population Healthy Nuclei (%),[4],81%
same,Population Hoechst High Intensity Objects (%),[4],8%
same,Population Membrane Permeable-Phenotype (%),[4],1%
same,Population Mitochondria Different-Phenotype (%),[4],9%
same,Population Mitotic Cells (%),[4],55%
same,Population Normal (%),[4],91%
same,Population Pyknosed Nuclei (%),[4],14%
same,Population Tubulin-Different-Phenotype (%),[4],9%
same,Total Cell Count,[4],59
same,Population Apoptotic (%),[5],33%
same,Population Fragmented Nuclei (%),[5],9%
same,Population Healthy Nuclei (%),[5],81%
same,Population Membrane Permeable-Phenotype (%),[5],4%
same,Population Mitochondria Different-Phenotype (%),[5],6%
same,Population Mitotic Cells (%),[5],66%
same,Population Pyknosed Nuclei (%),[5],8%
same,Population Tubulin-Different-Phenotype (%),[5],4%
same,Total Cell Count,[5],131
same,Population Apoptotic (%),[6],0%
same,Population Fragmented Nuclei (%),[6],7%
same,Population Healthy Nuclei (%),[6],85%
same,Population Hoechst High Intensity Objects (%),[6],5%
same,Population Membrane Permeable-Phenotype (%),[6],5%
same,Population Mitochondria Different-Phenotype (%),[6],10%
same,Population Mitotic Cells (%),[6],100%
same,Population Normal (%),[6],94%
same,Population Pyknosed Nuclei (%),[6],7%
same,Population Tubulin-Different-Phenotype (%),[6],23%
same,Total Cell Count,[6],69
same,Population Apoptotic (%),[7],20%
same,Population Fragmented Nuclei (%),[7],6%
same,Population Healthy Nuclei (%),[7],85%
same,Population Hoechst High Intensity Objects (%),[7],3%
same,Population Membrane Permeable-Phenotype (%),[7],4%
same,Population Mitochondria Different-Phenotype (%),[7],10%
same,Population Mitotic Cells (%),[7],80%
same,Population Normal (%),[7],96%
same,Population Pyknosed Nuclei (%),[7],8%
same,Population Tubulin-Different-Phenotype (%),[7],5%
same,Total Cell Count,[7],234
same,Population Apoptotic (%),[8],60%
same,Population Fragmented Nuclei (%),[8],5%
same,Population Healthy Nuclei (%),[8],88%
same,Population Hoechst High Intensity Objects (%),[8],5%
same,Population Membrane Permeable-Phenotype (%),[8],2%
same,Population Mitochondria Different-Phenotype (%),[8],6%
same,Population Mitotic Cells (%),[8],40%
same,Population Normal (%),[8],94%
same,Population Pyknosed Nuclei (%),[8],5%
same,Population Tubulin-Different-Phenotype (%),[8],16%
same,Total Cell Count,[8],73
same,Population Apoptotic (%),[9],27%
same,Population Healthy Nuclei (%),[9],86%
same,Population Hoechst High Intensity Objects (%),[9],1%
same,Population Membrane Permeable-Phenotype (%),[9],1%
same,Population Mitochondria Different-Phenotype (%),[9],14%
same,Population Mitotic Cells (%),[9],72%
same,Population Normal (%),[9],98%
same,Population Pyknosed Nuclei (%),[9],6%
same,Population Tubulin-Different-Phenotype (%),[9],6%
same,Total Cell Count,[9],134
same,Population Apoptotic (%),[10],0%
same,Population Fragmented Nuclei (%),[10],6%
same,Population Healthy Nuclei (%),[10],92%
same,Population Hoechst High Intensity Objects (%),[10],5%
same,Population Membrane Permeable-Phenotype (%),[10],7%
same,Population Mitochondria Different-Phenotype (%),[10],16%
same,Population Mitotic Cells (%),[10],100%
same,Population Normal (%),[10],94%
same,Population Pyknosed Nuclei (%),[10],1%
same,Population Tubulin-Different-Phenotype (%),[10],23%
same,Total Cell Count,[10],76
same,Population Apoptotic (%),[11],21%
same,Population Healthy Nuclei (%),[11],90%
same,Population Membrane Permeable-Phenotype (%),[11],2%
same,Population Mitochondria Different-Phenotype (%),[11],14%
same,Population Mitotic Cells (%),[11],78%
same,Population Pyknosed Nuclei (%),[11],5%
same,Population Tubulin-Different-Phenotype (%),[11],5%
same,Total Cell Count,[11],338
same,Population Apoptotic (%),[12],22%
same,Population Fragmented Nuclei (%),[12],4%
same,Population Healthy Nuclei (%),[12],83%
same,Population Hoechst High Intensity Objects (%),[12],2%
same,Population Membrane Permeable-Phenotype (%),[12],6%
same,Population Mitochondria Different-Phenotype (%),[12],9%
same,Population Mitotic Cells (%),[12],77%
same,Population Normal (%),[12],97%
same,Population Pyknosed Nuclei (%),[12],12%
same,Population Tubulin-Different-Phenotype (%),[12],22%
same,Total Cell Count,[12],105
CCCS(=O)(=O)Nc1ccc(F)c(C(=O)c2c[nH]c3ncc(Cl)cc23)c1F [PLX-4720],Population Apoptotic (%),[1],55%
same,Population Fragmented Nuclei (%),[1],6%
same,Population Healthy Nuclei (%),[1],88%
same,Population Hoechst High Intensity Objects (%),[1],2%
same,Population Membrane Permeable-Phenotype (%),[1],14%
same,Population Mitochondria Different-Phenotype (%),[1],21%
same,Population Mitotic Cells (%),[1],44%
same,Population Normal (%),[1],97%
same,Population Pyknosed Nuclei (%),[1],5%
same,Population Tubulin-Different-Phenotype (%),[1],26%
same,Total Cell Count,[1],145
same,Population Apoptotic (%),[2],33%
same,Population Fragmented Nuclei (%),[2],7%
same,Population Healthy Nuclei (%),[2],89%
same,Population Hoechst High Intensity Objects (%),[2],15%
same,Population Membrane Permeable-Phenotype (%),[2],12%
same,Population Mitochondria Different-Phenotype (%),[2],24%
same,Population Mitotic Cells (%),[2],66%
same,Population Normal (%),[2],84%
same,Population Pyknosed Nuclei (%),[2],3%
same,Population Tubulin-Different-Phenotype (%),[2],28%
same,Total Cell Count,[2],153
same,Population Apoptotic (%),[3],50%
same,Population Healthy Nuclei (%),[3],89%
same,Population Hoechst High Intensity Objects (%),[3],3%
same,Population Membrane Permeable-Phenotype (%),[3],8%
same,Population Mitochondria Different-Phenotype (%),[3],30%
same,Population Mitotic Cells (%),[3],50%
same,Population Normal (%),[3],96%
same,Population Pyknosed Nuclei (%),[3],4%
same,Population Tubulin-Different-Phenotype (%),[3],26%
same,Total Cell Count,[3],164
same,Population Apoptotic (%),[4],0%
same,Population Fragmented Nuclei (%),[4],6%
same,Population Healthy Nuclei (%),[4],88%
same,Population Hoechst High Intensity Objects (%),[4],9%
same,Population Membrane Permeable-Phenotype (%),[4],11%
same,Population Mitochondria Different-Phenotype (%),[4],31%
same,Population Mitotic Cells (%),[4],100%
same,Population Normal (%),[4],90%
same,Population Pyknosed Nuclei (%),[4],5%
same,Population Tubulin-Different-Phenotype (%),[4],23%
same,Total Cell Count,[4],101
same,Population Apoptotic (%),[5],43%
same,Population Fragmented Nuclei (%),[5],5%
same,Population Healthy Nuclei (%),[5],86%
same,Population Hoechst High Intensity Objects (%),[5],3%
same,Population Membrane Permeable-Phenotype (%),[5],16%
same,Population Mitochondria Different-Phenotype (%),[5],26%
same,Population Mitotic Cells (%),[5],56%
same,Population Normal (%),[5],96%
same,Population Pyknosed Nuclei (%),[5],7%
same,Population Tubulin-Different-Phenotype (%),[5],22%
same,Total Cell Count,[5],201
same,Population Apoptotic (%),[6],11%
same,Population Fragmented Nuclei (%),[6],3%
same,Population Healthy Nuclei (%),[6],88%
same,Population Hoechst High Intensity Objects (%),[6],11%
same,Population Membrane Permeable-Phenotype (%),[6],9%
same,Population Mitochondria Different-Phenotype (%),[6],25%
same,Population Mitotic Cells (%),[6],88%
same,Population Normal (%),[6],88%
same,Population Pyknosed Nuclei (%),[6],8%
same,Population Tubulin-Different-Phenotype (%),[6],23%
same,Total Cell Count,[6],198
same,Population Apoptotic (%),[7],20%
same,Population Fragmented Nuclei (%),[7],2%
same,Population Healthy Nuclei (%),[7],92%
same,Population Hoechst High Intensity Objects (%),[7],2%
same,Population Membrane Permeable-Phenotype (%),[7],5%
same,Population Mitochondria Different-Phenotype (%),[7],32%
same,Population Mitotic Cells (%),[7],80%
same,Population Normal (%),[7],97%
same,Population Pyknosed Nuclei (%),[7],5%
same,Population Tubulin-Different-Phenotype (%),[7],24%
same,Total Cell Count,[7],152
same,Population Apoptotic (%),[8],57%
same,Population Fragmented Nuclei (%),[8],4%
same,Population Healthy Nuclei (%),[8],91%
same,Population Hoechst High Intensity Objects (%),[8],7%
same,Population Membrane Permeable-Phenotype (%),[8],7%
same,Population Mitochondria Different-Phenotype (%),[8],38%
same,Population Mitotic Cells (%),[8],42%
same,Population Normal (%),[8],92%
same,Population Pyknosed Nuclei (%),[8],3%
same,Population Tubulin-Different-Phenotype (%),[8],32%
same,Total Cell Count,[8],93
